Laboratory results taken from ChEMBL document CHEMBL4414601 (J Med Chem, 2019).
≈ marks a conversion by molar mass, not a printed value. Calls of active or inactive are those of the source. The rule behind the calls is not given here.

Key:
Plasmodium falciparum [1] = assay: Antiplasmodial activity against Plasmodium falciparum 3D7A erythrocytic stage assessed as reduction in [3H]hypoxanthine incorporation preincubated for 24 hrs followed by [3H]hypoxanthine addition and measured after 24 hrs by microbeta scintillation counting method; type: functional, organism-based
Outline: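 Nine threefold serial dilutions from 5 μM top concentration. Incubated 24 h at 37 °C under 5% CO2/5% O2/90% N2, then 0.2 μCi [3H]-hypoxanthine per well for another 24 h. Cells harvested on glass fibre filters and counted. Data normalized to compound-free parasitized RBCs; IC50 fitted.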

[2] = Lipophilicity, LogD of compound by reverse phase HPLC analysis
[3] = Aqueous solubility of compound; settings: buffer
[4] = target: Voltage-gated inwardly rectifying potassium channel KCNH2 (Homo sapiens, UniProt Q12809); assay: Inhibition of human ERG expressed in CHO cells by Q-patch clamp assay
L929 = assay: Cytotoxicity against mouse L929 cells assessed as reduction in viability by dual luciferase reporter gene assay; type: ADME, cell-based
[5] = Permeability of compound by PAMPA
[6] = Clearance in mouse liver microsomes at 0.5 uM measured up to 45 mins in presence of NADPH by HPLC-MS/MS analysis; type: ADME, Microsome
[7] = Clearance in rat liver microsomes at 0.5 uM measured up to 45 mins in presence of NADPH by HPLC-MS/MS analysis; type: ADME, Microsome
[8] = Clearance in human liver microsomes at 0.5 uM measured up to 45 mins in presence of NADPH by HPLC-MS/MS analysis; type: ADME, Microsome
Plasmodium falciparum [9] = assay: (§1) Antiplasmodial activity against Plasmodium falciparum 3D7A asexual erythrocytic stage assessed as reduction in [3H]hypoxanthine incorporation preincubated for 48 hrs followed by [3H]hypoxanthine addition and measured after 24 hrs by microbeta scintillation counting method; type: functional, organism-based
Plasmodium falciparum [10] = assay: as §1, with “3D7A harboring with PKG T618Q mutant” for “3D7A”; type: functional, organism-based
Plasmodium falciparum [11] = assay: as §1, with “3D7A harboring with PKG T618Q mutant” for “3D7A”, “72” for “48”; type: functional, organism-based
Plasmodium falciparum [12] = assay: Antiplasmodial activity against Plasmodium falciparum 3D7A erythrocytic stage assessed as reduction in [3H]hypoxanthine incorporation preincubated for 24 to 120 hrs followed by subculture in absence of compound and measured after 21 to 28 days by microbeta scintillation counting method; type: functional, organism-based
Outline: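 P. falciparum 3D7A cultures were drug-exposed for 120 h, with samples taken every 24 h (24, 48, 72, 96 and 120 h). Viable parasites were quantified by limiting dilution, counting wells with growth after 21 and 28 days by [3H]-hypoxanthine incorporation.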

[13] = target: cGMP-dependent protein kinase (Plasmodium falciparum, UniProt W7JX98); assay: Inhibition of Plasmodium falciparum full length N-terminal His-tagged PKG expressed in Escherichia coli RosettaTM 2(DE3) pLysS cells using FAM-GRTGRRNSI-NH2 as substrate preincubated for 30 mins followed by ATP addition and measured after 30 mins by microfluidic mobility shift assay
Plasmodium falciparum [14] = assay: Antiplasmodial activity against Plasmodium falciparum 3D7A asexual erythrocytic stage assessed as reduction in [3H]hypoxanthine incorporation preincubated for 72 hrs followed by [3H]hypoxanthine addition and measured after 24 hrs by microbeta scintillation counting method; type: functional, organism-based
[15] = target: T1, Calcium-dependent protein kinase 4 (Plasmodium falciparum (isolate 3D7), UniProt Q8IBS5); assay: Binding affinity to CDPK4 in Plasmodium falciparum 3D7 blood stage extract incubated for 1 hr by kinobeads based pull down assay; settings: read-out: Kd(app)
T1 sequence (Q8IBS5 whole entry): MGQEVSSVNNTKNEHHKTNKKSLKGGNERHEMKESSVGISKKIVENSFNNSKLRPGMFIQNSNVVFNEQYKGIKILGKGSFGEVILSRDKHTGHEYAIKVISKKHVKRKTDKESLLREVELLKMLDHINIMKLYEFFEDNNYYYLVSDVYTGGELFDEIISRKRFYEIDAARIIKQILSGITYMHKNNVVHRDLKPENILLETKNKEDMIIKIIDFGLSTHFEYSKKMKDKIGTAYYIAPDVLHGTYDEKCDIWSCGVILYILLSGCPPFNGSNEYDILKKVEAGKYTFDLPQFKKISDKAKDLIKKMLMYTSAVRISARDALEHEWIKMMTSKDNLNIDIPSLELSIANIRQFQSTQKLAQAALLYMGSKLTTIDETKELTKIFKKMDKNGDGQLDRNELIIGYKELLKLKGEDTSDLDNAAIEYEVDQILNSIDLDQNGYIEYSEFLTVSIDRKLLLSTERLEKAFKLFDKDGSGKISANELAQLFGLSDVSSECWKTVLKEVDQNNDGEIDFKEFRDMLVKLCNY
Outline: (§2)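 Chemoproteomic competition used kinobeads or Sepharose beads derivatized with ligand at 1 mM. Free compound was tested at six concentrations between 0.08 and 20 μM, in two independent experiments. Proteins were SP3-digested, TMT 10-plex labelled and measured by LC-MS/MS. IC50s came from competition curves, and apparent Kd was corrected for protein depletion by the beads.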

[16] = target: T1, Calcium-dependent protein kinase 4; assay: Binding affinity to CDPK4 in Plasmodium falciparum 3D7 blood stage extract incubated for 1 hr in presence of ATP-competitive kinase inhibitor by kinobeads based pull down assay; settings: read-out: Kd(app); outline: as §2
[17] = target: T2, Calcium-dependent protein kinase 1 (Plasmodium falciparum, UniProt P62344); assay: Binding affinity to CDPK1 in Plasmodium falciparum 3D7 blood stage extract incubated for 1 hr by kinobeads based pull down assay; settings: read-out: Kd(app); outline: as §2
[18] = target: T2, Calcium-dependent protein kinase 1; assay: Binding affinity to CDPK1 in Plasmodium falciparum 3D7 blood stage extract incubated for 1 hr in presence of ATP-competitive kinase inhibitor by kinobeads based pull down assay; settings: read-out: Kd(app); outline: as §2
Casein kinase I = target: T3, Casein kinase I (Plasmodium falciparum (isolate 3D7), UniProt Q8IHZ9); assay: Binding affinity to CK1 in Plasmodium falciparum 3D7 blood stage extract incubated for 1 hr by kinobeads based pull down assay; settings: read-out: Kd(app)
T3 sequence (Q8IHZ9 whole entry): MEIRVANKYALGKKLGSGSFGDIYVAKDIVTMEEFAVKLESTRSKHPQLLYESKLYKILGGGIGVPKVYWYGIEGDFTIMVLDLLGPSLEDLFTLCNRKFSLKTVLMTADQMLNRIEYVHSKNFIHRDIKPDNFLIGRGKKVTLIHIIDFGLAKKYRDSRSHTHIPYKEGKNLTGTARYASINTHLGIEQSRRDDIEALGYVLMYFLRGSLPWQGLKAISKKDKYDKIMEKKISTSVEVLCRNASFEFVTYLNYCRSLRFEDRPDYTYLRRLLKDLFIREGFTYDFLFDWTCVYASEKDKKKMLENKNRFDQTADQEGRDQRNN
Outline: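 Chemoproteomic competition binding: Sepharose beads derivatized at 1 mM with the immobilized ligand (kinobeads prepared likewise). Free compound competed at six concentrations, 0.08–20 μM. Proteins were SP3-digested, TMT 10-plex labelled and quantified by LC-MS/MS on an Orbitrap. IC50 from the competition curve; apparent Kd corrected for protein depletion by the beads. Two independent experiments.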

[19] = Binding affinity to GSK3 in Plasmodium falciparum 3D7 blood stage extract incubated for 1 hr by kinobeads based pull down assay; settings: read-out: Kd(app)
Outline: (§3)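 The free compound competed over six concentrations from 0.08 to 20 μM. Proteins were digested by a modified SP3 protocol, labelled with TMT 10-plex and quantified by LC-MS/MS. Apparent Kd was derived from IC50 corrected for bead depletion. Two independent experiments were run.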

[20] = Binding affinity to GSK3 in Plasmodium falciparum 3D7 blood stage extract incubated for 1 hr in presence of ATP-competitive kinase inhibitor by kinobeads based pull down assay; settings: read-out: Kd(app); outline: as §3
[21] = Binding affinity to SRPK2 in Plasmodium falciparum 3D7 blood stage extract incubated for 1 hr in presence of ATP-competitive kinase inhibitor by kinobeads based pull down assay; settings: read-out: Kd(app); outline: as §3
[22] = system: Plasmodium falciparum 3D7

T2 sequence (P62344 whole entry): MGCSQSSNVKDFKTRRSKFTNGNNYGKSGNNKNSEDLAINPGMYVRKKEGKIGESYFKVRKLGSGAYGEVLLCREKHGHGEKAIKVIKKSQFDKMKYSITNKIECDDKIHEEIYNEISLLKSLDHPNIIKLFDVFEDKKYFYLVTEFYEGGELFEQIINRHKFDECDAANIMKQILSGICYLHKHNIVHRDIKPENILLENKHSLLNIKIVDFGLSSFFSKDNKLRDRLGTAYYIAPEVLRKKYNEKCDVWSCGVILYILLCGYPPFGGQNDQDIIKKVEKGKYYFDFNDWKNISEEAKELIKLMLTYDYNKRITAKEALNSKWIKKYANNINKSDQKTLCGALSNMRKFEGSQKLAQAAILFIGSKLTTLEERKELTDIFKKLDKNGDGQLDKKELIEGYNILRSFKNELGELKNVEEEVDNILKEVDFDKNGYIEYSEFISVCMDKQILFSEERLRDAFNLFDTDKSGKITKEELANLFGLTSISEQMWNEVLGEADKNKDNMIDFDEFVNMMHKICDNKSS
Sequence of cGMP-dependent protein kinase (W7JX98 whole entry): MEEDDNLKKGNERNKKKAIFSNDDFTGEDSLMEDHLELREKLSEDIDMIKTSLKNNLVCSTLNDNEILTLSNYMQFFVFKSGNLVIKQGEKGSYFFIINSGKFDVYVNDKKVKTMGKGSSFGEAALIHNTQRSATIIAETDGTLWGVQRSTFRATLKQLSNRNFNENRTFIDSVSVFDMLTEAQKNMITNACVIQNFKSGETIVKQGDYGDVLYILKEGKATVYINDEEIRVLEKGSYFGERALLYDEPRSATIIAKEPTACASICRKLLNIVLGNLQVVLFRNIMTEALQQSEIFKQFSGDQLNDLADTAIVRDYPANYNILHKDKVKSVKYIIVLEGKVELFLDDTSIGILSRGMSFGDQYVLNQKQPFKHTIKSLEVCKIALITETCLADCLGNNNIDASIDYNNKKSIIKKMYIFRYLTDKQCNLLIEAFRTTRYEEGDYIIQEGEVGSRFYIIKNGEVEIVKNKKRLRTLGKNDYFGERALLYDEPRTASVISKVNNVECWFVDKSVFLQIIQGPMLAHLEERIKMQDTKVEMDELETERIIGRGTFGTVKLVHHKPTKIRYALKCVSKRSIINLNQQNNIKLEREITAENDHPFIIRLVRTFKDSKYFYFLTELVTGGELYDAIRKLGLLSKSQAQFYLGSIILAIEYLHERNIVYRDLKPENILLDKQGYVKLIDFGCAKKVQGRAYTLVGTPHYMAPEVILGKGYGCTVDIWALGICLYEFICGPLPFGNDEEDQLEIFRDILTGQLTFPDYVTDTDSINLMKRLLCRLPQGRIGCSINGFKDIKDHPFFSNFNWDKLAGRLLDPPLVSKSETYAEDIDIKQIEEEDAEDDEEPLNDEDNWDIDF
Sequence of Voltage-gated inwardly rectifying potassium channel KCNH2 (Q12809 whole entry): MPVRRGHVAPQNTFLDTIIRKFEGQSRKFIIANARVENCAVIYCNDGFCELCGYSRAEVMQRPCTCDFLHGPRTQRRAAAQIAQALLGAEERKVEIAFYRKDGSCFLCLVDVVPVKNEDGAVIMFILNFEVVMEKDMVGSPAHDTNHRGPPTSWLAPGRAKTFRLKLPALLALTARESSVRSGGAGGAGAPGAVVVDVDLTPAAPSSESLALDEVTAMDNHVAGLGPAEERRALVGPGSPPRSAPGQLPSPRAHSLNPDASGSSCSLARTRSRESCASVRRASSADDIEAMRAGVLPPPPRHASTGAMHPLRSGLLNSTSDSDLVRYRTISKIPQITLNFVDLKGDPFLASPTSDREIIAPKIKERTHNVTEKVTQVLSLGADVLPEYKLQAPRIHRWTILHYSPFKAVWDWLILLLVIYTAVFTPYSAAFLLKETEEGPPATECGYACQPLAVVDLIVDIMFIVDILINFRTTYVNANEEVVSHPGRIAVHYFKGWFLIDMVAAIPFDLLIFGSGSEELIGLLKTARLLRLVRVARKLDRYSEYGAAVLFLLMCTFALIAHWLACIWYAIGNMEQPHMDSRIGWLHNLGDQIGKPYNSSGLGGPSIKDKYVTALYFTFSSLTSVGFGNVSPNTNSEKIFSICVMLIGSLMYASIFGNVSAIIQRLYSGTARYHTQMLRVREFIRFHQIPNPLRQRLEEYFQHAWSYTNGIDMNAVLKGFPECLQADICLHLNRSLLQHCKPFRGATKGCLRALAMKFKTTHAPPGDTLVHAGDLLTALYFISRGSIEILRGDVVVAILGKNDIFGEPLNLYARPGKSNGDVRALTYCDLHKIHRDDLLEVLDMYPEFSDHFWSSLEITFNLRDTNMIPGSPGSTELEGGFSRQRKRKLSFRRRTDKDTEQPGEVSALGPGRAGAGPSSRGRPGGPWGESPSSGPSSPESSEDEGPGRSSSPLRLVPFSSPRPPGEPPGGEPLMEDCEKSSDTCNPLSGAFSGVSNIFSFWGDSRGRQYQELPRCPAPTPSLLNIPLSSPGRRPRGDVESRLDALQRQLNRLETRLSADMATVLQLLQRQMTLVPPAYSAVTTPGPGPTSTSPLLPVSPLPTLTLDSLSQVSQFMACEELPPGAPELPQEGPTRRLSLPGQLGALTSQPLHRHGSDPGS

| SMILES | EC50 (Plasmodium falciparum [1]) | chromatographic logD [2] | solubility [3] | EC50 (L929) | Papp [5] | CLH [6] | CLH [7] | CLH [8] | EC50 (Plasmodium falciparum [9]) | EC50 (Plasmodium falciparum [10]) | EC50 (Plasmodium falciparum [11]) | further results |
| --- | --- | --- | --- | --- | --- | --- | --- | --- | --- | --- | --- | --- |
| CN1CCC(c2nc(-c3ccc(F)c(NS(C)(=O)=O)c3)c(-c3ccnc(NCC4CC4)n3)s2)CC1 | 1020 nM | 3.2 | 311 µM (≈ 161 µg/mL) | 17000 nM | 34 ×10⁻⁶ cm/s | 1.32 mL/min/g | 6.22 mL/min/g | 0.49 mL/min/g | 1020 nM | > 5000 nM | 3900 nM | IC50 [4]: 1340 nM; Activity (Plasmodium falciparum [12]): inactive |
| Fc1ccc(-c2nc(C3CCNCC3)sc2-c2ccnc(Nc3cnccn3)n2)cc1 | 600 nM | 2.32 | 68 µM (≈ 29.5 µg/mL) | 3200 nM | 16 ×10⁻⁶ cm/s | 0.72 mL/min/g | 0.49 mL/min/g | 0.4 mL/min/g | 1360 nM | 820 nM | 880 nM | IC50 [13]: 5 nM; EC50 (Plasmodium falciparum [14]): 690 nM |
| Fc1ccc(-c2nc(C3CCNCC3)sc2-c2ccnc(NCCN3CCSCC3)n2)cc1 | 4030 nM | 2.84 | 491 µM (≈ 238 µg/mL) | 15100 nM | 31 ×10⁻⁶ cm/s | – | – | – | – | – | – | Kd [15]: 60 nM; Kd [16]: 60 nM; Kd [17]: 2100 nM; Kd [18]: 2100 nM; Kd (Casein kinase I): 1500 nM; Kd [19]: 5300 nM; Kd [20]: 5300 nM; Kd [21]: > 20000 nM; Kd(app) [22]: inactive |
